Test results from the RNAGym collection of RNA variant scans (doi:10.1126/science.aae0568).
This sample holds only a part of the variants without activity.

B1: tRNA (parent)
chain: GUUCCGUUGGCGUAAUGGUAACGCGUCUCCCUCCUAAGGAGAAGACUGCGGGUUCGAGUCCCGUACGGAACG

Variants of: B1
Assay: yeast fitness relative to wild type (ratio to wild type); higher = fitter; tRNA-Arg(CCU), competitive growth, 37 C, YPD
In short: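 A pool of Saccharomyces cerevisiae strains, each with a tRNA-Arg(CCU) gene variant at the native genomic locus, was competed in YPD at 37°C for 24 hours across six parallel replicates. The variants had been chemically synthesised at a 3% per-site mutation rate over 69 sites, and gene amplicons before and after competition were read by 100-nucleotide paired-end sequencing. Darwinian fitness relative to wild type rested on changes in genotype frequencies. Genotypes required ≥ 100 starting reads, and estimates < 0.5 were set to 0.5.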

Variant | yeast fitness
GUUCCGUUGGCGUAAUGGUAACGCGUUUCCCUCCUAAGGAGAAGAUUGCGGGUUCGAGUCACGUACGGAACG [C27U C46U C61A] | ≤ 0.5
GUUCCGUUGGCGUAAUGGUAACGCGUUUCCCUUCCAAGGAGAAGACUGCGGGUUCGAGUCCCGUACGGAACG [C27U C33U U35C] | ≤ 0.5
GUUCCGUUGGCGUAAUGGUAACGCGUUUCCCUGCUAAGGAGAGGCCUGCGGGUUCGAGUCCCGUACGGAACG [C27U C33G A43G A45C] | 0.634
GUUCCGUUGGCGUAAUGGUAACGCGUUUUCCUCCUAAGGAGAAGACUGCGGGUUCGAGUCCUGUACGGAACG [C27U C29U C62U] | 0.578
GUUCCGUUGGCGUAAUGGUAACGCGUUUCCCUCCUAAGGAGAAGACUGCGGGUUCGAGUCCCGUUCGGACCG [C27U A65U A70C] | 0.607
GUUCCGUUGGCGUAAUGGUAACGCGUUUCCCUCCUAAGGAGAAGAAUGCAGGUUCGAGUCCCGUACGGAACG [C27U C46A G50A] | 0.73
GUUCCGUUGGCGUAAUGGUAACGCGUUUCCCUCCUAAGGAGAAGACUGGGGGUUCGAGUCCCGUACGGUACG [C27U C49G A69U] | 0.542
GUUCCGUUGGCGUAAUGGUAACGCGUUUCCCUCGUAAGGAGAAGACUGCGGGUUCGAGUACCGUACGGAACG [C27U C34G C60A] | ≤ 0.5
GUUCCGUUGGCGUAAUGGUAACGCGUUUCUCUCGUACGGAGAAGACUGCGGGUUCGAGUCACGUACGGAACG [C27U C30U C34G A37C C61A] | ≤ 0.5
GUUCCGUUGGCGUAAUGGUAACGCGUUUCCAUCCUAAGGAGAAGUCUGCGGGUUCGAGUCCCGUACGGAACG [C27U C31A A45U] | 0.747
GUUCCGUUGGCGUAAUGGUAACGCGUUUCCCUCCUAAGGAGAAGAUUGCGGGUUCGAGUCCCGUACGGCACG [C27U C46U A69C] | 0.776
GUUCCGUUGGCGUAAUGGUAACGCGUUUCCCUCCUAAGGAGAAGACUGCGGGUUCGAGUCCCGUACGGUACG [C27U A69U] | 1.02
GUUCCGUUGGCGUAAUGGUAACGCGUUUCUCUCCUAAGGAGAAGAGUGCGGGUUCGAGUCCCGUACGGAACG [C27U C30U C46G] | 0.558
GUUCCGUUGGCGUAAUGGUAACGCGUUUCCCUCCUAAGGAGAAGACUGCGGGUUUGAGUCCCGUACGGAACG [C27U C55U] | 0.773
GUUCCGUUGGCGUAAUGGUAACGCGUUUCCCUCCUAAGGAGAAGCCUACGGGUUCGUGUCCCGUACGCAACG [C27U A45C G48A A57U G68C] | 0.562
GUUCCGUUGGCGUAAUGGUAACGCGUUUCCCUCCUAAGGAGAAGAGUGCGGGUUCGAGUCCCGUACGGCACG [C27U C46G A69C] | 0.757
GUUCCGUUGGCGUAAUGGUAACGCGUUUCACUCCUAAGGAGUAGACUGCGGGUUCGUGUCCCAUCCGGAACG [C27U C30A A42U A57U G63A A65C] | 0.597
GUUCCGUUGGCGUAAUGGUAACGCGUUUCCCUCCUAAGGAGAUGACUGCGGGUUGGAGUCCCGUACGGAACG [C27U A43U C55G] | 0.544
GUUCCGUUGGCGUAAUGGUAACGCGUUUCCCUCCUAAGGAGAAGCCUGCGGGUUCGAGUCCCGUACAGAACG [C27U A45C G67A] | 0.666

Variant | yeast fitness
GUUCCGUUGGCGUAAUGGUAACGCGUUUCCCUCCUAAGGAGAAGACUGAGGGUUCGAGUCCCGUACGGAACG [C27U C49A] | 0.785
GUUCCGUUGGCGUAAUGGUAACGCGUUUCCCUCCUAAGGAGAAGACUGCGGGUUAGAAUCCCGUACGGAACG [C27U C55A G58A] | ≤ 0.5
GUUCCGUUGGCGUAAUGGUAACGCGUUUCCCUCCUAAGGAGAAGAUUACGGGUUCGAGUCCCGUACGAAACG [C27U C46U G48A G68A] | 0.635
GUUCCGUUGGCGUAAUGGUAACGCGUUUCCGUCCUAAGGAGAAGACUGCGGGUUCGAGUCCCGUACGGCACG [C27U C31G A69C] | 0.604
GUUCCGUUGGCGUAAUGGUAACGCGUUUCCCUCCUAAGGAGACGACUGCGGGUUCGAGUCCCGCACGGAACG [C27U A43C U64C] | 0.732
GUUCCGUUGGCGUAAUGGUAACGCGUUUCCCUCCUAAGGAGAAGACUGCGGGUUCGAGUCCUGUACAGAACG [C27U C62U G67A] | 0.573
GUUCCGUUGGCGUAAUGGUAACGCGUUUCCCUCAUAAGGAGAAGACUGCGGGUCCGAGUCCCGUACGGAACG [C27U C34A U54C] | ≤ 0.5
GUUCCGUUGGCGUAAUGGUAACGCGUUUCCCUACUAAGGAGAAGACUGGGGGUUCGAGUCCCGUACGGAACG [C27U C33A C49G] | ≤ 0.5
GUUCCGUUGGCGUAAUGGUAACGCGUUUACCUCCUAAGGAGAAGACUGAGGGUUCGAGUCCCGUACGGAACG [C27U C29A C49A] | ≤ 0.5
GUUCCGUUGGCGUAAUGGUAACGCGUUUCCCUCUUAAGGAGAAGACUGGGGGUUCCAGUCCCGUACGGAACG [C27U C34U C49G G56C] | ≤ 0.5
GUUCCGUUGGCGUAAUGGUAACGCGUUUCCCUUCUUAGGAGAGGACUGCGGGUUCGAGUCCCGUACGGAACG [C27U C33U A36U A43G] | ≤ 0.5
GUUCCGUUGGCGUAAUGGUAACGCGUUUCGCUCCUAAGGAGAAGCCUGCGGGUUCGAGUUCGGUACGGAACG [C27U C30G A45C C60U C62G] | 0.818
GUUCCGUUGGCGUAAUGGUAACGCGUUUCCCUCCUAAGGAGAAGCCUGCGGGUUCGAGUCCCGUACGGAACG [C27U A45C] | 0.947
GUUCCGUUGGCGUAAUGGUAACGCGUUUCCCUCCUAAGGAGAAGUCUGCGGGUUCGAGUCCCGUACGGAACG [C27U A45U] | 1.02
GUUCCGUUGGCGUAAUGGUAACGCGUUUCCCUCCUAAGGAGAAGAUUACGGGUUCGAGUCCCGUACGGCACG [C27U C46U G48A A69C] | 0.696
GUUCCGUUGGCGUAAUGGUAACGCGUUUCACUCCUAAGGAGAAGACUGCGGGUUCGAGUCCCGUACGGUACG [C27U C30A A69U] | 0.585
GUUCCGUUGGCGUAAUGGUAACGCGUUUCCUUCCCUAGGAGAAGACUGCGGGUUAGAGUCCCGUAGGGAACG [C27U C31U U35C A36U C55A C66G] | 0.777
GUUCCGUUGGCGUAAUGGUAACGCGUUUCCCUGGUAAGGAGAAAACUGCAGAUUCGAGUCCCGUUCGGAACG [C27U C33G C34G G44A G50A G52A A65U] | ≤ 0.5
